Like-named read-outs stand apart in the source and are kept apart here.
Columns and labels:
[1] = type: in vivo, human; conditions: for CL/F / AUC / AUC(0-inf) / Cmax / concentration at 14 day / Tmax / Vd/F / half-life: geometric mean (SD); for AUC / AUC(0-inf) / Cmax / concentration at 14 day / Tmax / Vd/F / half-life: human, plasma, oral; for AUC: AUC0–τ; for AUC(0-inf): AUC0–∞; for concentration at 14 day: Cmin; for Vd/F: Vz/F; for time to steady-state conditions: predose samples
Outline: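 Plasma sampled on Days 1 and 14 predose and 0.5–24 h postdose, plus predose on Days 3, 5, 7, 10, 13, 16. Blood kept on ice, spun 2,000g 15 min at 5°C within 45 min, and plasma stored at –70°C. Extraction was by protein precipitation with internal standard. Parameters came from noncompartmental analysis. ANOVA on ln-transformed Cmax, Cmin and AUC0–τ gave geometric mean ratios with 90% CIs versus matched controls.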

[2] = biological target: CCR2 (Homo sapiens, UniProt P41597); test: CCR2 antagonist activity: plasma CCR2 ligand; type: in vivo; conditions: across all groups, P < 0.05
Chain of CCR2 (P41597 whole entry): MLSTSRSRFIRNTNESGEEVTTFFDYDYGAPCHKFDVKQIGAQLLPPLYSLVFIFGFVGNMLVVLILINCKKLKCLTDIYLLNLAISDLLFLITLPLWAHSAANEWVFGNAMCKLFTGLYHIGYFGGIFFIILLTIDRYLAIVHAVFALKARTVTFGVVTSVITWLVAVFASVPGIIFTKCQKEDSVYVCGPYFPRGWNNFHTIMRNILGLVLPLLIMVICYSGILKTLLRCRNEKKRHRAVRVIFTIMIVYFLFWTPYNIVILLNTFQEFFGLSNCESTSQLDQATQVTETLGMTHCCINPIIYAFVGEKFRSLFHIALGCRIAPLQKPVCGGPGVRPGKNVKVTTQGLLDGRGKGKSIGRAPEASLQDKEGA
Outline: (§1)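 Adults with mild or moderate hepatic impairment and matched controls with normal hepatic function were given an oral 150 mg tablet of the test compound over 14 days. Plasma was sampled on Day 1 (predose), Day 7 and Day 14. CCL2, CCL3 and CCL4 were measured by Luminex multiplex and CCL5 by ELISA. Medians, IQR and change from baseline were reported, with Wilcoxon tests.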

[3] = biological target: CCR5 (Homo sapiens, UniProt P51681); test: CCR5 antagonist activity: plasma CCR5 ligand; type: in vivo; conditions: for CCL4 median fold-change: P < 0.05
Chain of CCR5 (P51681 whole entry): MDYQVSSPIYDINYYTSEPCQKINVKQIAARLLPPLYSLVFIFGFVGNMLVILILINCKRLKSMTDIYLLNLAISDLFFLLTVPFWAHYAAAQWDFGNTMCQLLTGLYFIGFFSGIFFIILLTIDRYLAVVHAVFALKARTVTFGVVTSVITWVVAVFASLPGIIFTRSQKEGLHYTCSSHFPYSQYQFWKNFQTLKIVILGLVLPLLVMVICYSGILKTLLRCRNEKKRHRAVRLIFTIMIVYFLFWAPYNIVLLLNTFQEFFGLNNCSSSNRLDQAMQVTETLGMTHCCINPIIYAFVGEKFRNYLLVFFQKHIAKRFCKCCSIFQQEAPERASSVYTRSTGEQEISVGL
Outline: as §1

[4] = test system: proinflammatory cytokines (IL-6, TNF-α, IL-1β, TGF-β); test: Plasma proinflammatory cytokines during treatment; type: in vivo, human
Outline: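 Plasma was taken at Day 1 predose and on treatment Days 7 and 14. IL-6, TNF-α, IL-1β and TGF-β were quantified by Luminex multiplex bead assay, with a magnetic cytokine panel for IL-1β and IL-6. Values were summarised by study day as medians and interquartile ranges, with change from baseline. Comparisons used Wilcoxon tests.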

[5] = test system: I-FABP, flagellin, LBP, sCD14; type: in vivo, human; conditions: within each group
Outline: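 Participants with mild or moderate hepatic impairment and matched normal-function controls received a single-tablet 150 mg oral test compound, dosed over 14 days. I-FABP, flagellin, LBP and sCD14 were quantified by ELISA, following kit instructions, in plasma from Day 1 (predose), Day 7 and Day 14. Results were summarised by day as medians, IQR and change from baseline, using Wilcoxon tests.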

[6] = cited from earlier work
[7] = cited from earlier work; remark: listed apart in the source
[8] = test system: CYP2C8; conditions: cited from earlier work
[9] = test system: P-glycoprotein; conditions: cited from earlier work
[10] = cited from earlier work; remark: listed apart in the source
[11] = Day 14, mild hepatic impairment
[12] = Day 14, moderate hepatic impairment
[13] = 150 mg, Day 14, 150 mg once daily, matched controls (mild)
[14] = 150 mg, Day 14, 150 mg once daily, matched controls (moderate)
[15] = 150 mg, Day 14, 150 mg once daily, mild hepatic impairment
[16] = 150 mg, Day 14, 150 mg once daily, moderate hepatic impairment

CCCCOCCOc1ccc(-c2ccc3c(c2)/C=C(/C(=O)Nc2ccc([S@@+]([O-])Cc4cncn4CCC)cc2)CCCN3CC(C)C)cc1 [cenicriviroc]
CL/F ([1]; Day 1, 150 mg, matched controls (mild)): 22.1 L/h
CL/F ([1]; Day 1, 150 mg, matched controls (moderate)): 31.7 L/h
CL/F ([1]; Day 1, 150 mg, mild hepatic impairment): 27.1 L/h
CL/F ([1]; Day 1, 150 mg, moderate hepatic impairment): 25.8 L/h
CL/F ([1]; Day 14, 150 mg once daily, matched controls (mild)): 14.4 (1.5) L/h
CL/F ([1]; Day 14, 150 mg once daily, matched controls (moderate)): 25.3 (2.0) L/h
CL/F ([1]; Day 14, 150 mg once daily, mild hepatic impairment): 23.2 (1.9) L/h
CL/F ([1]; Day 14, 150 mg once daily, moderate hepatic impairment): 16.3 (1.3) L/h
AUC0–τ lower than matched controls [1, 11]: 38%
Cmax lower than matched controls [1, 11]: 40%
Cmin lower than matched controls [1, 11]: ~27%
AUC0–τ higher than matched controls [1, 12]: 55%
Cmax higher than matched controls [1, 12]: 29%
Cmin higher than matched controls [1, 12]: ~97%
AUC [1, 13]: 10400 ng·h/mL
AUC [1, 14]: 5940 ng·h/mL
AUC [1, 15]: 6470 ng·h/mL
AUC [1, 16]: 9180 ng·h/mL
AUC(0-inf) [1, 13]: 18900 ng·h/mL
AUC(0-inf) [1, 14]: 11000 ng·h/mL
AUC(0-inf) [1, 15]: 14600 ng·h/mL
AUC(0-inf) [1, 16]: 26100 ng·h/mL
Cmax [1, 13]: 759 ng/mL
Cmax [1, 14]: 469 ng/mL
Cmax [1, 15]: 452 ng/mL
Cmax [1, 16]: 607 ng/mL
concentration at 14 day [1, 13]: 248 ng/mL
concentration at 14 day [1, 14]: 140 ng/mL
concentration at 14 day [1, 15]: 180 ng/mL
concentration at 14 day [1, 16]: 275 ng/mL
Tmax [1, 13]: 5.66 h
Tmax [1, 14]: 4.49 h
Tmax [1, 15]: 5.34 h
Tmax [1, 16]: 4.83 h
Vd/F ([1]; 150 mg, Day 1, 150 mg, matched controls (mild)): 262 L
Vd/F ([1]; 150 mg, Day 1, 150 mg, matched controls (moderate)): 370 L
Vd/F ([1]; 150 mg, Day 1, 150 mg, mild hepatic impairment): 329 L
Vd/F ([1]; 150 mg, Day 1, 150 mg, moderate hepatic impairment): 386 L
Vd/F [1, 13]: 455 L
Vd/F [1, 14]: 816 L
Vd/F [1, 15]: 995 L
Vd/F [1, 16]: 886 L
half-life ([1]; 150 mg, t1/2, Day 1, 150 mg, moderate hepatic impairment): 10.4 h
half-life ([1]; 150 mg, t1/2, Day 14, 150 mg once daily, matched controls (mild)): 22 h
half-life ([1]; 150 mg, t1/2, Day 14, 150 mg once daily, matched controls (moderate)): 22.4 h
half-life ([1]; 150 mg, t1/2, Day 14, 150 mg once daily, mild hepatic impairment): 29.7 h
half-life ([1]; 150 mg, t1/2, Day 14, 150 mg once daily, moderate hepatic impairment): 37.6 h
time to steady-state conditions ([1]; matched controls): 7 to 10 days
time to steady-state conditions ([1]; participants with mild or moderate HI): 10 to 13 days
CCL2 median fold-change ([2]; Day 7 vs Day 1 (predose)): 4.4–5.5
CCL2 median fold-change ([2]; Day 14 vs Day 1 (predose)): 4.8–6.0
CCL4 median fold-change ([3]; after 7 days of treatment vs Day 1 (predose)): 1.8–2.3
CCL4 median fold-change ([3]; after 14 days of treatment vs Day 1 (predose)): 1.6–2.5
CCL3 levels change during treatment ([3]; any group): did not change significantly
CCL5 change during treatment ([3]; matched controls (moderate) only, Day 14 vs Day 1, P = 0.008): increased significantly
IL-1β levels change during treatment ([4]; any group): did not change significantly
IL-6 levels change during treatment ([4]; any group): did not change significantly
TNF-α levels change during treatment ([4]; any group): did not change significantly
TGF-β levels change during treatment ([4]; moderate HI group, Day 1 vs Day 14, P < 0.01): increased
I-FABP change during treatment [5]: None of these markers changed significantly
LBP change during treatment [5]: None of these markers changed significantly
flagellin change during treatment [5]: None of these markers changed significantly
sCD14 change during treatment [5]: None of these markers changed significantly
time to reach steady-state plasma concentrations ([6]; healthy participants): 8 to 10 days
plasma half-life ([6]; in humans): 30 to 40 h
effect of administration with food on bioavailability ([6]; in vivo): increase
bound to plasma proteins [7]: > 98%
substrate of CYP2C8 [8]: substrate
substrate of P-glycoprotein [9]: substrate
APRI, FIB-4 and enhanced liver fibrosis score ([10]; HIV-infected participants): decreases
sCD14 levels ([10]; HIV-positive participants (Study 202)): decreased
